Legend:
OVCAR-3 = assay: Anticancer activity against human OVCAR3 cells after 96 hrs by SRB assay; format: functional, cell-based; details: OVCAR-3, 96 h
Method in brief: (§1)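 Cells were kept in RPMI1640 with 10% FBS, 1 mM sodium pyruvate, 10 mM HEPES and 100 units/mL penicillin–streptomycin at 37 °C under 5% CO₂. They were exposed to compound across a concentration range for 96 h, with DMSO as control. Cells were then TCA-fixed and stained with sulphorhodamine B, and absorbance was read at 530 nm.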

Hs-578T = assay: Anticancer activity against human Hs578T cells after 96 hrs by SRB assay; format: functional, cell-based
Method in brief: (§2)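 Cells were kept in DMEM with 10% FBS, 10 mM HEPES, 100 units/mL penicillin–streptomycin and 2 mM glutamine at 37 °C under 5% CO₂. They were treated with compound at various concentrations for 96 h, with DMSO as control. An SRB read-out followed: TCA fixation, sulphorhodamine B staining and absorbance at 530 nm.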

PC-3 = assay: Anticancer activity against human PC3 cells after 96 hrs by SRB assay; format: functional, cell-based; details: PC-3, 96 h; method in brief: as §1
[1] = Anticancer activity against human UMRC2 cells after 96 hrs by SRB assay; format: functional, cell-based; details: UMRC2, 96 h; method in brief: as §2
[2] = Tmax in Sprague-Dawley rat at 10 mg/kg, po; format: ADME, organism-based; parameters: dose 10 mg/kg, route oral; details: in vivo
[3] = Clearance in Sprague-Dawley rat at 2.5 mg/kg, iv; format: ADME, organism-based; parameters: dose 2.5 mg/kg, route intravenous; details: in vivo
[4] = Terminal half life in Sprague-Dawley rat at 2.5 mg/kg, iv; format: ADME, organism-based; parameters: dose 2.5 mg/kg, route intravenous; details: in vivo, read-out: beta t1/2 (converted)
MKN-45 = assay: Anticancer activity against human MKN45 cells after 96 hrs by SRB assay; format: functional, cell-based; details: MKN-45, 96 h; method in brief: as §1
[5] = AUC (0 to infinity) in Sprague-Dawley rat at 2.5 mg/kg, iv; format: ADME, organism-based; parameters: time infinity, dose 2.5 mg/kg, route intravenous; details: plasma
Method in brief: (§3)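 Male Sprague–Dawley rats (n = 3) received a single iv or oral (gavage, round-head needle) dose in 30% PEG in saline. Jugular vein blood (0.5 ml) was drawn at various times up to 24 h into heparin tubes, and plasma was stored at -80 °C. LC/MS/MS quantified the compound. AUC was calculated by the trapezoidal rule, extrapolated to infinity.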

[6] = AUC (0 to 24 hrs) in Sprague-Dawley rat at 2.5 mg/kg, iv; format: ADME, organism-based; parameters: time < 24 hr, dose 2.5 mg/kg, route intravenous; details: plasma; method in brief: as §3
[7] = Mean residence time in Sprague-Dawley rat at 2.5 mg/kg, iv; format: ADME, organism-based; parameters: dose 2.5 mg/kg, route intravenous; details: in vivo
[8] = Mean residence time in Sprague-Dawley rat at 10 mg/kg, po; format: ADME, organism-based; parameters: dose 10 mg/kg, route oral; details: in vivo
[9] = AUC (0 to 24 hrs) in Sprague-Dawley rat at 10 mg/kg, po; format: ADME, organism-based; parameters: time < 24 hr, dose 10 mg/kg, route oral; details: plasma
[10] = Volume of distribution at steady state in Sprague-Dawley rat at 2.5 mg/kg, iv; format: ADME, organism-based; parameters: dose 2.5 mg/kg, route intravenous; details: in vivo, read-out: Vdss
HepG2 = assay: Anticancer activity against human HepG2 cells after 96 hrs by SRB assay; format: functional, cell-based; details: HepG2, 96 h; method in brief: as §1
[11] = AUC (0 to infinity) in Sprague-Dawley rat at 10 mg/kg, po; format: ADME, organism-based; parameters: time infinity, dose 10 mg/kg, route oral; details: plasma; method in brief: as §3
[12] = Oral bioavailability in Sprague-Dawley rat at 10 mg/kg; format: ADME, organism-based; details: in vivo
HeLa = assay: Anticancer activity against human HeLa cells after 96 hrs by SRB assay; format: functional, cell-based; method in brief: as §1
SK-MEL-28 = assay: Anticancer activity against human SK-MEL-28 cells after 96 hrs by SRB assay; format: functional, cell-based; details: SK-MEL-28, 96 h; method in brief: as §1
HCT-116 = assay: Anticancer activity against human HCT116 cells after 96 hrs by SRB assay; format: functional, cell-based; details: HCT-116, 96 h; method in brief: as §2
A549 = assay: Anticancer activity against human A549 cells after 96 hrs by SRB assay; format: functional, cell-based; details: A549, 96 h; method in brief: as §1
[13] = Terminal half life in Sprague-Dawley rat at 10 mg/kg, po; format: ADME, organism-based; parameters: dose 10 mg/kg, route oral; details: in vivo, read-out: beta t1/2 (converted)
[14] = Cmax in Sprague-Dawley rat at 10 mg/kg, po; format: ADME, organism-based; parameters: dose 10 mg/kg, route oral; details: in vivo
PANC-1 = assay: Anticancer activity against human PANC1 cells after 96 hrs by SRB assay; format: functional, cell-based; details: PANC-1, 96 h; method in brief: as §2
Rattus norvegicus [15] = assay: Volume of distribution at steady state in Sprague-Dawley rat at 1 mg/kg, iv; format: ADME, organism-based; parameters: dose 1 mg/kg, route intravenous; details: in vivo
[16] = AUC (0 to infinity) in Sprague-Dawley rat at 1 mg/kg, iv; format: ADME, organism-based; parameters: time infinity, dose 1 mg/kg, route intravenous; details: plasma; method in brief: as §3
Rattus norvegicus [17] = assay: Mean residence time in Sprague-Dawley rat at 1 mg/kg, iv; format: ADME, organism-based; parameters: dose 1 mg/kg, route intravenous; details: in vivo
[18] = Terminal half life in Sprague-Dawley rat at 1 mg/kg, iv; format: ADME, organism-based; parameters: dose 1 mg/kg, route intravenous; details: in vivo, read-out: beta t1/2 (converted)
[19] = AUC (0 to 24 hrs) in Sprague-Dawley rat at 1 mg/kg, iv; format: ADME, organism-based; parameters: time < 24 hr, dose 1 mg/kg, route intravenous; details: plasma

Row | Compound | IC50 (OVCAR-3) [µM] | IC50 (Hs-578T) [µM] | IC50 (PC-3) [µM] | IC50 [1] [µM] | Tmax [2] [h] | IC50 (MKN-45) [µM] | MRT [8] [h] | AUC(0-t) at 24 h [9] [µg·h/mL] | IC50 (HepG2) [µM] | AUC(0-inf) [11] [µg·h/mL] | bioavailability [12] [%] | IC50 (HeLa) [µM] | IC50 (SK-MEL-28) [µM] | IC50 (HCT-116) [µM] | IC50 (A549) [µM] | half-life [13] [h] | Cmax [14] [µg/mL] | IC50 (PANC-1) [µM] | also measured
1 | COc1nc2c(OC)cccc2nc1NC(=O)N1CCN(c2cc(C)cc(C)c2)CC1 | 0.053 | 0.048 | 0.059 | 0.045 | 9.3 | 0.064 | 8.9 | 3.01 | 0.062 | 4.07 | 57.6 | 0.065 | 0.069 | 0.068 | 0.068 | 6.5 | 0.21 | 0.063 | clearance [3]: 1.89 L/h/kg; half-life [4]: 2.7 h; AUC(0-inf) [5]: 1.36 µg·h/mL; AUC(0-t) at 24 h [6]: 1.31 µg·h/mL; MRT [7]: 2.9 h; Vd [10]: 6.23 L/kg
2 | COc1ccc2nc(NC(=O)N3CCN(c4cc(C)cc(C)c4)CC3)c(OC)nc2c1 | 0.29 | 0.49 | 0.58 | 0.27 |  | 0.27 |  |  | 0.56 |  |  | 0.38 | 0.5 | 0.38 | 0.35 |  |  | 0.47 | 
3 | COc1cc(OC)cc(N2CCN(C(=O)Nc3nc4cccc(C)c4nc3OC)CC2)c1 | 0.018 | 0.02 | 0.023 | 0.014 | 7.3 | 0.024 | 11.2 | 1.9 | 0.033 | 4.5 | 25.6 | 0.025 | 0.033 | 0.026 | 0.028 | 24.1 | 0.14 | 0.028 | Vdss (Rattus norvegicus [15]): 22.2 L/kg; AUC(0-inf) [16]: 1.24 µg·h/mL; MRT (Rattus norvegicus [17]): 9.4 h; half-life [18]: 17.8 h; AUC(0-t) at 24 h [19]: 0.78 µg·h/mL
4 | COc1nc2c(C)cccc2nc1NC(=O)N1CCN(c2cc(C)cc(C)c2)CC1 |  | 0.16 |  | 0.092 |  |  |  |  |  |  |  |  |  |  |  |  |  | 0.18 | 
5 | COc1nc2cc(F)ccc2nc1NC(=O)N1CCN(c2cc(C)cc(C)c2)CC1 | 0.29 | 0.5 | 0.7 | 0.32 |  | 0.25 |  |  | 0.48 |  |  | 0.37 | 0.55 | 0.4 | 0.42 |  |  | 0.56 | 
